# Assay results pooled from the literature.
# Protocols differ between the studies behind these lines.
# Target: Phosphatidylinositol 4,5-bisphosphate 3-kinase catalytic subunit gamma isoform (PIK3CG, Homo sapiens, UniProt P48736)
SMILES,effect on,mode,method,concentration,endpoint,result
Cc1ccc(C(=O)Nc2ccc(CN3CCN(C)CC3)c(C(F)(F)F)c2)cc1C#Cc1cnc2cccnn12,enzyme activity,inhibitor,,23.5 nM,remaining activity,85%
C[C@@H]1CN(c2cc(-c3nn(C)c4ccc(OC5(C)CC5)cc34)ncn2)C[C@H](C)O1,cell-free assay,,competition with immobilised ligand,1 µM,remaining binding,100%
CC(C)CCn1c(SCC(=O)Nc2ccccc2C(F)(F)F)nc2nccnc2c1=O,enzyme activity,inhibitor,,10 µM,inhibition,< 20%
COc1cc(Cl)c(C(=O)N[C@@H](CN[C@H]2CC[C@@H](N)CC2)Cc2ccc(C#N)cc2)cc1-c1ccc(CN[C@H](C)c2ccc(C)cc2)o1,enzyme activity,inhibitor,,1 µM,remaining activity,102%
CO[C@@H](C)c1c(Nc2ccc([C@@H](N(C)C(=O)C3CCS(=O)(=O)CC3)C(F)(F)F)cc2)cnc2cc(Cl)nn12,cell-free assay,,competition with immobilised ligand,1 µM,remaining binding,87%
Cc1ccc(NC(=O)c2ccc(C)c(C(F)(F)F)c2)cc1C#Cc1nn(C2CCC(O)CC2)c2ncnc(N)c12 (stereo not drawn),enzyme activity,inhibitor,,10 µM,remaining activity,87%
Cc1ccc(C(=O)NCc2ccsc2)cc1C#Cc1cn(C(C)C)c2ncnc(N)c12,enzyme activity,inhibitor,,1 µM,activity vs control,96%
CC1=C(C#N)[C@@H](c2ccc3[nH]nc(C)c3c2)C(C#N)=C(c2ccc(Cl)cc2)N1,cell-free assay,,competition with immobilised ligand,1 µM,remaining binding,100%
COc1cc(-c2cc(-c3ccc(N4CCNCC4)cc3)cnc2C)cc(OC)c1OC,enzyme activity,inhibitor,,0.1 µM,inhibition,14%
CS(=O)(=O)Nc1cccc(-c2csc(NC(=O)CSc3nc4nccnc4c(=O)n3CCc3ccccc3)n2)c1,enzyme activity,inhibitor,,10 µM,inhibition,20%
CS(=O)(=O)Nc1cc(-c2ccc3ncnc(Nc4ccc(F)c(Cl)c4)c3c2)cnc1Cl,enzyme activity,inhibitor,FRET,10 µM,inhibition,90 to 100%
O=S(=O)(Nc1cc(Sc2ncn[nH]2)c(O)c2ccccc12)c1ccc(-c2ccccc2)cc1,enzyme activity,inhibitor,,1 µM,remaining activity,≥ 75%
